Measured values from publication PMC6648849 (ACS Omega, 2019).

Experiments:
MTs [1] = assay: depolymerization/polymerization of MTs in living HepG2 cells; type: cell-based, human; conditions: 10 μM colchicine coincubated with 10 μM TP–TMR, 6 h, 37 °C
Summary of the method: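 HepG2 cells expressing BacMam-delivered tubulin–GFP were coincubated with 10 μM test compound and 10 μM colchicine for 6 h at 37 °C under 5% CO2. Nuclei stained with Hoechst 33342 after a PBS wash. Compound and tubulin–GFP signals imaged by confocal microscopy to assess colocalization of compound fluorescence with microtubule fibres.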

HepG2 cells [2] = assay: cell viability assay; type: cell-based, human; conditions: 0–20 μM, 37 °C, 5% CO2, WST (Cell Counting Kit-8), absorbance at 450 nm
Summary of the method: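 HepG2 cells plated at 1.0 × 10^4 cells/well and grown 24 h at 37 °C, 5% CO2. Medium replaced with 0–20 μM test compound for 24 or 72 h. Then fresh medium plus Cell Counting Kit-8 (WST) reagent, 4 h incubation, and absorbance read at 450 nm. Viability (%) is relative to untreated control cells set as 100%.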

HepG2 cells [3] = assay: cellular uptake by CLSM in HepG2 cells; type: cell-based, human; conditions: 10 μM, 6 h, 37 °C, 5% CO2; CLSM fluorescence imaging
Summary of the method: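 HepG2 cells seeded on glass-bottom dishes at 2.0 × 10^4 cells/well, grown ~24 h, then transduced with BacMam tubulin–GFP for 24 h at 37 °C, 5% CO2. Incubated with 10 μM test compound in medium, PBS-washed, and nuclei stained with 5 μg/mL Hoechst 33342 for 10 min. Confocal imaging: compound ex 550/em 574 nm, GFP ex 489/em 510 nm.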

[4] = cited from earlier work
MTs [5] = conditions: cited from earlier work

## COc1cc2c(c(OC)c1OC)-c1ccc(OC)c(=O)cc1[C@@H](NC(C)=O)CC2 [colchicine]
MTs [1]
  effect on polymerization of MTs in HepG2 cells: polymerization of MTs was inhibited
HepG2 cells [2]
  cytotoxicity against HepG2 cells, 24 h: clear cytotoxicity in a concentration-dependent manner

## 5(6)-carboxytetramethylrhodamine [TMR–COOH]
HepG2 cells [3]
  cellular uptake into HepG2 cells: not observed

## CGGGKKHVPGGGSVQIVYKPVDL [TP]
[4]
  water solubility: high water solubility at millimolar concentrations
MTs [5]
  effect of binding on polymerization/depolymerization of MTs in vitro: does not inhibit

## CC(=O)O[C@H]1C(=O)[C@@]2(C)[C@H]([C@H](OC(=O)c3ccccc3)[C@]3(O)C[C@H](OC(=O)[C@H](O)[C@@H](NC(=O)c4ccccc4)c4ccccc4)C(C)=C1C3(C)C)[C@]1(OC(C)=O)CO[C@@H]1C[C@@H]2O [taxol]
HepG2 cells [2]
  cytotoxicity against HepG2 cells, 24 h: clear cytotoxicity in a concentration-dependent manner
